# Reference: ChEMBL document CHEMBL3045839, “Curcumin, a known phenolic from Curcuma longa, attenuates the virulence of Pseudomonas aeruginosa PAO1 in whole plant and animal pathogenicity models” (2008)
# The source made the active and inactive calls. The calls are words filed in the database; no cut-off is given here.
# Legend:
# Pseudomonas aeruginosa [1] = experiment: Antimicrobial activity against Pseudomonas aeruginosa PAO1 infected in Arabidopsis thaliana Col-0 assessed as change in bacterial count in presence of AHL/3-oxo-HSL; type: functional, organism-based
# Procedure, shortened: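 Col-0 seedlings in liquid MS medium inoculated with PAO1 (OD600 0.02–0.04, ~2.8 × 10^8 cells/mL) plus curcumin 3.0 µg/mL, with or without exogenous AHL/3-oxo-HSL. Roots harvested after 7 days; bacteria enumerated as CFU per gram fresh weight. Triplicate experiments.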
# Pseudomonas aeruginosa [2] = experiment: Down regulation of virulence factor production in Pseudomonas aeruginosa PAO1 assessed as reduction in elastase production at 1 to 5 ug/mL relative to untreated control; type: functional
# Procedure, shortened: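 Culture grown with or without curcumin for 24 h at 37 °C in PTSB (5% peptone, 0.25% tryptic soy broth). Filtered supernatant was added to elastin-congo red in 10 mM Na2HPO4, pH 7, and shaken for 4 h at 37 °C. After centrifugation, OD495 was read and normalised to cell density.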
# Pseudomonas aeruginosa [3] = experiment: Down regulation of virulence factor production in Pseudomonas aeruginosa PAO1 assessed as reduction in protease production at 1 to 5 ug/mL relative to untreated control; type: functional
# Procedure, shortened: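 Culture grown with or without curcumin for 24 h at 37 °C in PTSB (5% peptone, 0.25% tryptic soy broth). Filtered supernatant was incubated with 0.8% azocasein in 50 mM K2HPO4, pH 7, for 3 h at 25 °C. The reaction was stopped with 1.5 M HCl, kept on ice 30 min and centrifuged. NaOH was added, OD440 read and normalised to cell density.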
# Pseudomonas aeruginosa [4] = experiment: Down regulation of QS system in Pseudomonas aeruginosa PAO1 assessed as reduction in total homoserine lactone production at 5 ug/mL by HPLC relative to untreated control; type: functional
# Pseudomonas aeruginosa [5] = experiment: Down regulation of rhlA expression in Pseudomonas aeruginosa PAO1 at 3 ug/mL by microarray gene expression analysis; type: functional, organism-based
# Procedure, shortened: (§1)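 PAO1 grown in triplicate in LB with curcumin 3 µg/mL, starting at OD600 ~0.02, at 37 °C and 200 rpm for 10 h (~2 OD600). RNA was isolated from 5 mL of culture, and 10 µg was amplified for microarray expression analysis.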
# Pseudomonas aeruginosa [6] = experiment: Growth inhibition of Pseudomonas aeruginosa PAO1 planktonic forms at >5 ug/mL; type: functional, organism-based
# Procedure, shortened: (§2)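 PAO1 grown in LB with curcumin 0.5–30.0 µg/mL from an initial OD600 of 0.02; compound predissolved in ethanol, final solvent ≤0.02% v/v. OD600 read every 5 h up to 25 h; colony counts taken. n = 6, standard error.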
# Pseudomonas aeruginosa [7] = experiment: Down regulation of lasI expression in Pseudomonas aeruginosa PAO1 at 3 ug/mL by microarray gene expression analysis; type: functional, organism-based; procedure, shortened: as §1
# Pseudomonas aeruginosa [8] = experiment: Antimicrobial activity against Pseudomonas aeruginosa PAO1 infected in Arabidopsis thaliana Col-0 assessed as protection against infection of roots at 3 ug/mL measured 7 days post dose; type: functional, organism-based
# Procedure, shortened: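 In vitro root pathogenicity: ten-day-old Col-0 plants (n = 20 per treatment) in 2 mL liquid MS medium were inoculated with PAO1 at OD600 0.02–0.04 (~2.8 × 10^8 cells/mL), with curcumin 3.0 µg/mL added together with the bacteria. A non-inoculated control was kept. Plant mortality was recorded 7 days after inoculation; triplicate experiments.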
# Pseudomonas aeruginosa [9] = experiment: Down regulation of QS system in Pseudomonas aeruginosa PAO1 assessed as reduction in C4-HSL production at 1 ug/mL by HPLC; type: functional; set-up: scale not given: the % may be the effect or the level left
# Pseudomonas aeruginosa [10] = experiment: Inhibition of biofilm formation of Pseudomonas aeruginosa PAO1 at 2 to 3 ug/mL by confocal scanning laser microscopy; type: functional, organism-based
# Procedure, shortened: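 PAO1 grown on two-well Permanox slides with curcumin 2–3 µg/mL. Stained with a LIVE/DEAD BacLight kit (SYTO 9/propidium iodide) 48 h postinoculation and imaged by confocal laser scanning microscopy with a 10× objective. Repeated twice, three replicates each.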
# Pseudomonas aeruginosa [11] = experiment: Antimicrobial activity against Pseudomonas aeruginosa PAO1 infected in Arabidopsis thaliana Col-0 assessed as inhibition of biofilm formation in roots at 3 ug/mL measured 7 days post dose; type: functional, organism-based
# Procedure, shortened: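 Ten-day-old Col-0 plants in 2 mL liquid MS medium were inoculated with PAO1 (OD600 0.02–0.04) with curcumin 3.0 µg/mL added alongside the bacteria. Root-surface biofilm was imaged by confocal microscopy after BacLight live/dead staining.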
# Pseudomonas aeruginosa [12] = experiment: Down regulation of QS system in Pseudomonas aeruginosa PAO1 assessed as reduction in 3-oxo-C12-HSL production at 1 ug/mL by HPLC; type: functional; set-up: scale not given: the % may be the effect or the level left
# Pseudomonas aeruginosa [13] = experiment: Down regulation of virulence factor production in Pseudomonas aeruginosa PAO1 assessed as reduction in pyocyanin production at 1.5 to 3 ug/mL; type: functional; set-up: scale not given: the % may be the effect or the level left
# Procedure, shortened: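 PAO1 grown in LB with or without curcumin (1.5–3 µg mL-1) and harvested. Pyocyanin was extracted and estimated by the Mahajan-Miklos method, then normalised against live cell numbers.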
# Pseudomonas aeruginosa [14] = experiment: Inhibition of biofilm formation of Pseudomonas aeruginosa PAO1 at 1.5 to 3 ug/mL by crystal violet staining method; type: functional, organism-based
# Procedure, shortened: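 Static biofilm in polypropylene tubes with LB containing curcumin 1.5–3.0 µg/mL from the start of incubation; ethanol equalized across tubes. Crystal violet staining, ethanol solubilization, OD read. Three replicates.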
# Pseudomonas aeruginosa [15] = experiment: Down regulation of phzD expression in Pseudomonas aeruginosa PAO1 at 3 ug/mL by microarray gene expression analysis; type: functional, organism-based; procedure, shortened: as §1
# Pseudomonas aeruginosa [16] = experiment: Effect on QS system related genes in Pseudomonas aeruginosa PAO1 at 3 ug/mL by microarray gene expression analysis; type: functional, organism-based; procedure, shortened: as §1
# Pseudomonas aeruginosa [17] = experiment: Growth inhibition of Pseudomonas aeruginosa PAO1 planktonic forms; type: functional; procedure, shortened: as §2
compound,measurement,setting,value
COc1cc(/C=C/C(=O)CC(=O)/C=C/c2ccc(O)c(OC)c2)ccc1O [CURCUMIN],Activity,Pseudomonas aeruginosa [1],inactive
same,fold change (FC),Pseudomonas aeruginosa [2],2
same,fold change (FC),Pseudomonas aeruginosa [3],2
same,fold change (FC),Pseudomonas aeruginosa [4],3
same,Activity,Pseudomonas aeruginosa [5],Active
same,growth inhibition (GI),Pseudomonas aeruginosa [6],inactive
same,Activity,Pseudomonas aeruginosa [7],Active
same,inhibition,Pseudomonas aeruginosa [8],Active
same,Activity,Pseudomonas aeruginosa [9],>2%
same,inhibition,Pseudomonas aeruginosa [10],Active
same,inhibition,Pseudomonas aeruginosa [11],Active
same,Activity,Pseudomonas aeruginosa [12],25%
same,Activity,Pseudomonas aeruginosa [13],60%
same,inhibition,Pseudomonas aeruginosa [14],Active
same,Activity,Pseudomonas aeruginosa [15],Active
same,Activity,Pseudomonas aeruginosa [16],Active
same,MIC,Pseudomonas aeruginosa [17],30 µg/mL
